Activity calls are given as the source filed them.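 Rule for the calls, unless noted: active = visually confirmed hit in the image check and inhibition above 20%; inconclusive = visually confirmed hit but inhibition not above 20%; inactive = no visual hit in the image check.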

Assay [1] is described as follows: inhibitors of TNFa-induced NFkB p65 translocation, primary screen, imaging, HUVEC, MLSMR starter and 10KST1 sets (AID 438;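 active = inhibition above 20% together with a positive visual image hit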;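 note: compound added about 3h40 before a 20 min TNFalpha stimulation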;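 for inhibition: signal is the nuclear over cytoplasmic p65 intensity ratio per well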). Conditions: HUVEC TNFa-induced p65 nuclear translocation; cell count: measured here: nuclei count (cytotoxicity indicator), at 2.08 µM; inhibition: at 2 µM, stronger effect = higher value, 0% TNFa-plus-vehicle, 100% no-TNFa wells.
Assay [2] in a line: inhibitors of mutant huntingtin aggregation, primary screen, imaging, exon1htt(103Q)mCFP cells, high-content imaging (AID 483;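 active = visual image review flags a hit and inhibition of aggregation exceeds 20%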;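 note: compound exposure lasted 3 days before fixation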;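 for nuclei count: percent of the per-plate median nuclei count of sample wells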). Conditions: exon1htt(103Q)mCFP cell line, aggregate imaging, at 2 µM; inhibition of aggregation: stronger effect = higher value; nuclei count: measured here: cell count, toxicity.
Assay [3] can be described thus: inhibitors of E-selectin induction by TNFa, primary screen, imaging, HUVEC, immunofluorescence, MLSMR starter and 10KST1 sets (AID 487).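 For inhibition: signal is fraction of cell area covered by stained E-selectin grains.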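 For nuclei count: 100% = median nuclei count of all wells on the same plate.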 Conditions: HUVEC TNFalpha-induced E-selectin immunofluorescence imaging, at 2 µM; inhibition: stronger effect = higher value; nuclei count: measured here: cell number, toxicity.
Assay [4] deals with Voltage-gated potassium channel subunit beta-2 (Rattus norvegicus) (UniProt P62483). Kind of assay: KvBeta enzyme negative modulators, primary screen, biochemical, NADPH fluorescence (AID 622;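 active = fluorescence slope higher than the sample average by over 3 SD, cut at about -0.22 in these data, passing the limit was not always enough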;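 note: slope of raw intensity against log time taken from 70 to 1610 s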). Conditions: recombinant KvBeta, 4-cyanobenzaldehyde reduction, at 10 µM, stronger effect = higher value.
Voltage-gated potassium channel subunit beta-2 (Rattus norvegicus), sequence (P62483 whole entry, looked up): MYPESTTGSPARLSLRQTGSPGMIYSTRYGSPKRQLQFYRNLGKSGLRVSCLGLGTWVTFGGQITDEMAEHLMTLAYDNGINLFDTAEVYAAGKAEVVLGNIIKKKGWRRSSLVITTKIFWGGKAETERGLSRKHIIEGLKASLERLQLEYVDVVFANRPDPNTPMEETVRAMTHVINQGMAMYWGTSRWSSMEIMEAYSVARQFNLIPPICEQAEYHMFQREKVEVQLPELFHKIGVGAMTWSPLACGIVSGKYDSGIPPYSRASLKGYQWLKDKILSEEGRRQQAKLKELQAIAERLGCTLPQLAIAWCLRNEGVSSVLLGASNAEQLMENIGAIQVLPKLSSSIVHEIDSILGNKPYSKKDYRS
For assay [5] the target is unchanged. Kind of assay: KvBeta positive modulators, primary screen, biochemical, NADPH fluorescence (AID 623;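 active = NADPH fluorescence slope more negative than the mean of all samples by about 3 SD, 99.7% confidence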;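 note: fluorescence intensity change per second fitted from 20 to 320 s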). The note with it: Recombinant KvBeta, NADPH fluorescence decrease slope, 10 min; at 10 µM; stronger effect = lower value.
Assay [6] addresses Alpha-2C adrenergic receptor (Homo sapiens) (UniProt P18825). In words: modulators of alpha2C/GIRK thallium flux, primary screen, cell-based, HEK293 alpha2C/GIRK1/2 (AID 624;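 active = fluorescence slope after compound addition differing from the mean of all screened samples at 99.7% confidence, in either direction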;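 note: slope of fluorescence ratio to pre-addition baseline per second over 15 to 24 s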). The note with it: thallium flux BTC fluorescence, at 10 µM, actives lie on both sides.
The nature of assay [7]: inhibitors of larval lipid processing in zebrafish, primary screen, whole organism, PED6 fluorescence, gall bladder and intestine (AID 686;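 active = a full or partial loss of lipid-probe fluorescence in the fish gall bladder, intestine or both, judged by eye; inactive = no fluorescence loss, or compound toxic to the fish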;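 note: larvae 5 to 7 days old with five fish per well; signal comes from phospholipase A2 cleavage of quenched PED6 carried via bile; overnight exposure to compound and PED6 before scoring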). The note with it: Zebrafish larvae PED6 lipid processing, fluorescence scoring; screened at 20 µM (by protocol). In outline:
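Also added: quenched phospholipase substrate PED6, 100 nM final, ingested by larvae; System: zebrafish larvae, 5-7 d; Quantity: 5 larvae per well; Compound: 20 µM single dose; Schedule: overnight compound and PED6 incubation; Read-out: visual per-well fluorescence inhibition score; Measured by: By-eye fluorescence microscopy; Medium: E3.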

Assay [8] can be described thus: inhibitors of Sendai virus-induced IRF3 signaling, primary screen, TLR/RLR signaling modifier project, cell-based, Sendai virus stimulus, luciferase, 10K MLSCN set (AID 602276;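 active = inhibition at or above 50% at 10 µM; inactive = inhibition below 50%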;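 note: firefly luciferase from ISG56 promoter only with Renilla not read in this screen; 0% = Sendai virus plus DMSO and 100% = medium plus DMSO without virus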). The note with it: HEK293 RL24 IRF3 luciferase reporter, at 10 µM, stronger effect = higher value. On the technique in general: In a reporter assay the amount or activity of a reporter protein is the signal.

Assay [9] can be described thus: inhibitors of poly I:C-induced TLR3 signaling, primary screen, cell-based, poly I:C stimulus, luciferase, 10K MLSCN set (AID 602277;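 active = inhibition of the reporter signal at or above 50%; inactive = inhibition below 50%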). The note with it: HEK293-TLR3 RL24 IRF3 luciferase reporter, at 10 µM, stronger effect = higher value.

Alpha-2C adrenergic receptor (Homo sapiens), sequence (P18825 whole entry, looked up): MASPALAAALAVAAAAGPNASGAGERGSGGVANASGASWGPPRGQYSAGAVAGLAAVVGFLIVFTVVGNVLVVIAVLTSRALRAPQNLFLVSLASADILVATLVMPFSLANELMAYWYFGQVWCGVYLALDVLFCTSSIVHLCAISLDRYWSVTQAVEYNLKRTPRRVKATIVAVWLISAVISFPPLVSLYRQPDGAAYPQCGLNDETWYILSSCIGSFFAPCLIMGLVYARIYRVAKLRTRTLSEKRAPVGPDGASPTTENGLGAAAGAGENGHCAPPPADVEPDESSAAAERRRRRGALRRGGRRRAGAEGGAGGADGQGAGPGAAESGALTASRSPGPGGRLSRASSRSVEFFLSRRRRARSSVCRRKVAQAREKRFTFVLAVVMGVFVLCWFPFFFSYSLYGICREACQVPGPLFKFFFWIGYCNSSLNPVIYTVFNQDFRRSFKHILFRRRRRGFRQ

The inhibition is the change of the read-out against control, counted positive when it falls. For the compound `COc1cccc(NC(=O)N(CCCN2CCOCC2)C(C)c2cc3cccc(OC)c3o2)c1` (centres undefined), in assay [1], the cell count was 863. Moreover, the inhibition in assay [1] is 5% (inactive); in assay [3], -93.2% (inactive); in [8] it was 16.5% (inactive); in [9], 34.8% (inactive). Besides, the inhibition of aggregation in [2] was -3.4% (inactive). In addition, the nuclei count in [2] stood at 106%; in assay [3], 132%. The fluorescence slope in [4] is -0.433 (inactive). Further, the NADPH fluorescence slope in assay [5] is -6.3e-05 (inactive). Besides, in assay [6], the slope is 0.00436 (inactive). For the same compound, the compound was called inactive in assay [7].
Consider `CC1Oc2ccccc2N(CC(=O)NCc2cccs2)C1=O` (centres undefined), for which, in [1], the cell count amounted to 787. Also, the inhibition is 1.6% (inactive) in [1], -146% (inactive) in assay [3], -0.51% (inactive) in [8] and -12.6% (inactive) in assay [9]. Moreover, in assay [2], the inhibition of aggregation was 2.2% (inactive). Further, the values for the nuclei count in assay [2] and in assay [3] were 91.4% and 120%, respectively. Also, the fluorescence slope in assay [4] is -0.448 (inactive). In addition, in assay [5], the NADPH fluorescence slope was -6e-05 (inactive). Besides, the slope in assay [6] is 0.00433 (inactive). For the same compound, in assay [7], the outcome is “active; weak signal in gallbladder only”.
In the case of `COC(=O)c1[nH]c2ccc(C)cc2c1NC(=O)CN1CCN(C(=O)c2ccccc2)CC1`, the cell count in [1] was found to be 330. Besides, the inhibition is -4% (inactive) in assay [1], -26.1% (inactive) in assay [3], 18.9% (inactive) in [8] and 14.6% (inactive) in assay [9]. For the same compound, the inhibition of aggregation in assay [2] was 3% (inactive). For the same compound, the nuclei count in [2] was found to be 99.5%; in assay [3], 102%. For the same compound, in assay [4], the fluorescence slope is -0.306 (inactive). Further, the NADPH fluorescence slope in [5] is -3.3e-05 (inactive). Further, the slope in assay [6] is 0.00437 (inactive). Moreover, the outcome in assay [7] was inactive.
`CC(Sc1n[nH]c(=O)[nH]c1=O)C(=O)OCc1ccccc1` (centres undefined): the cell count in assay [1] was 281. Further, the inhibition in assay [1] was -2.5% (inactive); in assay [3], -83.4% (inactive); in assay [8], 14.4% (inactive); in assay [9], 10.9% (inactive). In addition, the inhibition of aggregation in [2] is 10.6% (inactive). For the same compound, the values for the nuclei count in [2] and in assay [3] were 89.4% and 116%, respectively. Moreover, the fluorescence slope in assay [4] was -0.305 (inactive). For the same compound, the NADPH fluorescence slope in assay [5] is -2.2e-05 (inactive). In addition, the slope in [6] is 0.00608 (inactive). Further, the outcome in assay [7] was inactive.
With `COc1ccccc1S(=O)(=O)Cc1ccc(C(=O)N2CCN(c3ccccn3)CC2)o1`, the cell count in assay [1] turned out to be 624. Further, the inhibition is -4% (inactive) in assay [1], -53.1% (inactive) in [3], 20.6% (inactive) in assay [8] and 15.8% (inactive) in assay [9]. The inhibition of aggregation in [2] is 0.9% (inactive). Besides, the figures for the nuclei count in [2] and in assay [3] were 106% and 104%, respectively. Also, in [4], the fluorescence slope was -0.517 (inactive). In addition, in assay [5], the NADPH fluorescence slope was -3.4e-05 (inactive). In addition, the slope in assay [6] is 0.00659 (inactive).
As for `Cc1nc(-c2ccccc2)sc1C(N)=O`, the cell count in assay [1] was 424. Further, the inhibition in assay [1] was 4.7% (inactive); in [3], -40.1% (inactive); in [8], -21.5% (inactive); in [9], -49.1% (inactive). In assay [2], the inhibition of aggregation was 25.4% (inactive). For the same compound, the nuclei count in assay [2] came out at 104%; in assay [3] it was 117%. The fluorescence slope in assay [4] was -0.524 (inactive). The NADPH fluorescence slope in [5] was 1.6e-05 (inactive). In addition, the slope in [6] is 0.0052 (inactive). The compound was classed as inactive in [7].
On to `CCOC(=O)c1ccc2[nH]c3c(c2c1)CCCCC3=O`, for which the cell count in [1] turned out to be 681. In addition, the inhibition in assay [1] is -11% (inactive); in [3] it was 32% (inactive); in [8], -36.8% (inactive); in [9], -77.8% (inactive). For the same compound, the inhibition of aggregation in assay [2] was -12.9% (inactive). In addition, the nuclei count in assay [2] came to 106%; in assay [3] it was 96.5%. Also, the fluorescence slope in assay [4] was -0.389 (inactive). Besides, the NADPH fluorescence slope in assay [5] was -5.3e-05 (inactive). In [6], the slope was 0.00399 (inactive). Further, in assay [7], the compound was called inactive.
For the compound `CCOC(=O)c1cc2ccc(OC)c(OC)c2c(=O)s1`, the cell count in assay [1] was 452. In addition, the inhibition in assay [1] is 4.9% (inactive); in assay [3] it was 36.3% (inactive); in assay [8], -11.9% (inactive); in assay [9], -12.5% (inactive). Besides, the inhibition of aggregation in assay [2] is -3.4% (inactive). For the same compound, the nuclei count in assay [2] came to 102%; in [3] it was 108%. In addition, in assay [4], the fluorescence slope is -0.396 (inactive). In assay [5], the NADPH fluorescence slope is -2.4e-05 (inactive). In assay [6], the slope is 0.00363 (inactive).
On to `COc1cc(C2C(C#N)=C(N)OC3=C2C(=O)CC(C)(C)C3)ccc1OC(=O)N1CCOCC1` (centres undefined), for which, in [1], the cell count worked out at 482. For the same compound, the inhibition is -36.6% (inactive) in assay [1], -75% (inactive) in [3], -15.1% (inactive) in [8] and 11.1% (inactive) in assay [9]. Moreover, the inhibition of aggregation in assay [2] was 13.8% (inactive). The nuclei count in [2] turned out to be 86.6%; in assay [3], 112%. Further, the fluorescence slope in [4] was -0.511 (inactive). Further, the NADPH fluorescence slope in [5] was 1.1e-05 (inactive). Also, in [6], the slope is 0.00692 (inactive).
Regarding `Cn1c(CN2CCOCC2)nnc1SCC(=O)NCCc1ccccc1`, the cell count in assay [1] came out at 444. For the same compound, the inhibition was -1% (inactive) in assay [1], -161% (inactive) in [3], -8.38% (inactive) in assay [8] and -42.9% (inactive) in assay [9]. Further, the inhibition of aggregation in assay [2] is 0.2% (inactive). Besides, the nuclei count in [2] is 118%; in assay [3], 210%. The fluorescence slope in assay [4] is -0.613 (inactive). Besides, the NADPH fluorescence slope in [5] was 6.8e-06 (inactive). In addition, the slope in assay [6] is 0.00528 (inactive).
Regarding `CCCCn1c(SCc2ccc(Cl)cc2)nc2c1c(=O)[nH]c(=O)n2C`, the cell count in assay [1] was 396. Besides, the inhibition is 9% (inactive) in [1], -1.3% (inactive) in assay [3], 10.9% (inactive) in assay [8] and 14.5% (inactive) in [9]. Also, the inhibition of aggregation in [2] was 8.8% (inactive). Further, the nuclei count in assay [2] was found to be 109%; in [3], 98.4%. Also, the fluorescence slope in assay [4] is -0.347 (inactive). In addition, the NADPH fluorescence slope in [5] is -4.9e-05 (inactive). For the same compound, the slope in assay [6] was 0.00466 (inactive). Also, the compound was classed as inactive in assay [7].
Turning to `CN(C)C(=O)CN(C)S(=O)(=O)c1ccc(Cl)cc1`, the cell count in assay [1] was found to be 447. Also, the inhibition is 8.7% (inactive) in [1], -2.4% (inactive) in [3], 7.26% (inactive) in assay [8] and 6.1% (inactive) in assay [9]. In addition, in assay [2], the inhibition of aggregation is 10.6% (inactive). Further, the nuclei count in assay [2] stood at 93.2%; in assay [3], 113%. In assay [4], the fluorescence slope was -0.416 (inactive). In addition, the NADPH fluorescence slope in assay [5] was -1.2e-05 (inactive). Besides, the slope in [6] is 0.00557 (inactive). Moreover, the outcome in assay [7] was inactive.
On to `CCOC(=O)c1ccc(CNC(=O)C(Cc2c[nH]c3ccccc23)NC(C)=O)o1` (centres undefined), for which the cell count in assay [1] is 444. Further, the inhibition in assay [1] is -0.3% (inactive); in assay [3], -52.8% (inactive); in assay [8], 17% (inactive); in assay [9] it was 29.3% (inactive). Besides, the inhibition of aggregation in assay [2] is -11.1% (inactive). The nuclei count worked out at 122% in assay [2] and 167% in assay [3]. Further, in assay [4], the fluorescence slope is -0.369 (inactive). The NADPH fluorescence slope in assay [5] is -4.9e-06 (inactive). Further, the slope in [6] was 0.00652 (inactive). Also, the compound was classed as inactive in assay [7].
`CN(C)c1ccc(C2C3=C(CCCC3=O)OC3=C2C(=O)CCC3)cc1`: the cell count in [1] was found to be 571. In addition, the inhibition in [1] was -6.3% (inactive); in [3], -20.9% (inactive); in [8], 14.3% (inactive); in [9], 17% (inactive). In addition, in assay [2], the inhibition of aggregation was 8.9% (inactive). Also, the nuclei count in [2] was 112%; in [3] it was 110%. For the same compound, in assay [4], the fluorescence slope was -0.37 (inactive). The NADPH fluorescence slope in [5] is -5.2e-05 (inactive). Further, the slope in assay [6] is 0.00729 (inactive). Besides, the outcome in [7] was inactive.
